Results taken from ChEMBL document CHEMBL4229335 (Eur J Med Chem, 2018).

Key:
Bel-7402 = test: Antiproliferative activity against human Bel7402 cells after 72 hrs by MTT assay; format: functional, cell-based; details: Bel-7402, 72 h
Procedure, shortened: (§1)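 MTT assay with 72 h exposure to graded concentrations in triplicate. MTT solution then DMSO were added, followed by 10 min at room temperature, with absorbance read at 490 nm. IC50 is reported as the mean of three independent experiments. 5-FU served as positive control.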

Bel7402/5-FU = test: Antiproliferative activity against human Bel7402/5-FU cells after 72 hrs by MTT assay; format: functional, cell-based; procedure, shortened: as §1
L02 = test: Antiproliferative activity against human LO2 cells after 72 hrs by MTT assay; format: cell-based; details: L02, 72 h; procedure, shortened: as §1
HL-60 = test: Antiproliferative activity against human HL60 cells after 72 hrs by MTT assay; format: functional, cell-based; details: HL-60, 72 h; procedure, shortened: as §1
PC-3 = test: Antiproliferative activity against human PC3 cells after 72 hrs by MTT assay; format: functional, cell-based; details: PC-3, 72 h; procedure, shortened: as §1
[1] = Selectivity index, ratio of IC50 for human LO2 cells to IC50 for human Bel7402 cells; format: toxicity; details: LO2 cells versus Bel7402 cells, read-out: Ratio IC50
Procedure, shortened: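 SI was calculated as IC50 in L-02 normal liver cells divided by IC50 in Bel-7402 cells, both from the 72 h MTT assay.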

O=C(O)CCCc1ccc(N(CCCl)CCCl)cc1 [CHLORAMBUCIL]
IC50 (Bel-7402): > 100 µM
IC50 (Bel7402/5-FU): > 100 µM
IC50 (L02): > 100 µM

C=C1C(=O)[C@@]23C(=O)O[C@H]4CCC(C)(C)[C@H]5[C@H](OC(=O)CCC(=O)N[C@@H](Cc6ccc(N(CCCl)CCCl)cc6)C(=O)OC)OC[C@@]45[C@@H]2CC[C@@H]1[C@H]3OC(=O)CCC(=O)N[C@@H](Cc1ccc(N(CCCl)CCCl)cc1)C(=O)OC
IC50 (HL-60): 17.6 µM
IC50 (PC-3): > 100 µM
IC50 (Bel-7402): 5.73 µM
IC50 (Bel7402/5-FU): 7.93 µM
IC50 (L02): > 100 µM

C=C1C(=O)[C@@]23C(=O)O[C@H]4CCC(C)(C)[C@H]5[C@H](O)OC[C@@]45[C@@H]2CC[C@@H]1[C@H]3OC(=O)CCCc1ccc(N(CCCl)CCCl)cc1
IC50 (HL-60): 6.35 µM
IC50 (PC-3): 7.32 µM
IC50 (Bel-7402): 2.08 µM
IC50 (Bel7402/5-FU): 8.49 µM
IC50 (L02): 69.9 µM
selectivity ratio [1]: 33.6
